Data set [1] is classed as in vivo, human (Chinese patients with type 2 diabetes). The note with it: for AUC(0-inf) / AUC(0-t) / AUC / Tmax / Vd/F / half-life / k el / Cmax: human, plasma; for AUC(0-inf) / AUC(0-t) / AUC / Tmax / Vd/F / half-life / k el: oral; for AUC(0-inf): AUCinf; for AUC(0-inf) / AUC(0-t) / AUC / Vd/F / half-life / k el / %AUC_ex,ss / CLss/F / Cmin,ss / %AUC_ex / CL/F: mean (SD); for AUC(0-t): AUClast; for AUC: AUCtau; for Tmax: median (range); for Vd/F: Vz/F; for k el: λz; for Cmax: po. Summed up: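 Fasting oral tablets of 50, 100 or 200 mg were given once daily on days 1 and 3–9 (eight doses). Plasma was spun at 1700 ± 50 g, 4 °C, 10 min, acidified with 50% acetic acid (1:100) and stored ≤ –60 °C. Analysis was by validated LC-MS/MS (1.00–2000 ng/mL; LLOQ 1.00 ng/mL). Individual parameters and accumulation ratio came from noncompartmental analysis using actual sampling times.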

Data set [2] concerns the target T1, DPP-4 (Homo sapiens, UniProt P27487). Put plainly: Inhibition of plasma DPP-4 activity after single and multiple doses of DBPR108. Type of data set: in vivo, human (Chinese patients with type 2 diabetes). Summed up:
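Chinese adults with type 2 diabetes (HbA1c 7.0–9.5%, BMI 19–35 kg/m2), 10 per group. Oral tablets of 50, 100 or 200 mg were given fasting, once daily on days 1 and 3–9. Plasma was spun at 1300 ± 50 g, 2–8 °C, 10 min and stored ≤ –60 °C. DPP-4 activity was read on a microplate reader (LLOQ 21.23 μU/mL), with % inhibition taken from baseline.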

Data set [3] has as its system active GLP-1. Briefly: Plasma active GLP-1 level after single and multiple doses of DBPR108. Type of data set: in vivo, human (Chinese patients with type 2 diabetes). To be noted: for Emax,GLP-1 (active GLP-1): mean (SD). In outline: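 Patients with type 2 diabetes, 10 per group, received oral tablets of 50, 100 or 200 mg fasting, once daily on days 1 and 3–9. Plasma was spun at 1300 ± 50 g, 2–8 °C, 10 min and stored ≤ –60 °C. Active GLP-1 was measured by MSD V-PLEX kit (LLOQ 0.182 pM). Emax and time to Emax were taken per group, and correlation with exposure was checked.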

For data set [4], the target named is T1, DPP-4. Briefly: PK-PD relationship between DPP-4 inhibition and DBPR108 exposure. Type of data set: in vivo, human (Chinese patients with type 2 diabetes). In outline:
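Each patient's plasma drug level (LC-MS/MS) was paired with plasma DPP-4 % inhibition, after one dose and after repeated once-daily oral dosing at 50–200 mg. Linear correlation with exposure was assessed, and inhibition versus concentration was fitted with an Emax model giving Emax and EC50. Only patients with evaluable PK and PD data were included.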

Data set [5] in a line: Safety assessment. Type of data set: in vivo, human (Chinese patients with type 2 diabetes). In outline:
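Treatment-emergent adverse events were recorded as a secondary outcome in all patients dosed at least once. Dosing was oral tablets of 50, 100 or 200 mg, fasting, once daily on days 1 and 3–9. Patients were grouped by the dose actually received.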

In data set [6] the test system is DPP‐4. The note with it: cited from earlier work.
The test system of data set [7] is DPP‐2. The note with it: cited from earlier work.
Data set [8] has as its system DPP‐8. To be noted: cited from earlier work.
Data set [9] relates to DPP‐9. To be noted: cited from earlier work.
For data set [10], the system named is fibroblast activation protein. The note with it: cited from earlier work.
Data set [11] relates to DPP-4 activity in the plasma. To be noted: plasma of humans, rodents, dogs, and monkeys, range over species; cited from earlier work.
Data set [12] relates to diet-induced obese mice. To be noted: DBPR108 in combination with metformin; cited from earlier work.
The conditions of data set [13]: single dose of 100 mg, healthy subjects, cited from earlier work.
The conditions of data set [14]: large clinical trials, rare; cited from earlier work.
Data set [15] relates to DPP-4. The note with it: 168 h post single dose of 25 mg, healthy Japanese subjects; cited from earlier work.
The mark [16] stands for this setting: 50 mg, multiple doses 50 mg once daily.
[17] abbreviates: 100 mg, multiple doses 100 mg once daily.
The mark [18] stands for this setting: 200 mg, multiple doses 200 mg once daily.
Where [19] appears, read: multiple doses 50 mg once daily.
Setting [20] is: multiple doses 100 mg once daily.
The mark [21] stands for this setting: multiple doses 200 mg once daily.
Setting [22] is: multiple doses, range over 50-200 mg groups.
[23] abbreviates: single dose and multiple doses, 50 mg to 200 mg, linear regression.

“And” between values parts separate entries of the source, which are not always exact repeats. Equal values may be shown once. Read-outs that look alike come from different tables or passages of the source.

Usually AUC(0-inf) stands for the area under the concentration-time curve extrapolated to infinity. A higher AUC(0-inf) goes with more exposure. As usually defined, the AUC(0-t) is exposure summed from dosing to a finite time, without extrapolation to infinity. Read a low AUC(0-t) as less exposure. Broadly, the AUC is the area under the concentration-time curve, a measure of exposure. Low values mean low exposure, high ones high exposure. The term Vd/F denotes the volume of distribution divided by bioavailability. The half-life is the time needed for the level to fall by half in the phase considered. Low values mean rapid decline, high ones slow decline. One may read the EC50 as the concentration needed to bring the measured effect to its halfway point. A lower EC50 goes with a more potent agent. The term IC50 denotes the concentration that gives 50% inhibition.

T1 sequence (P27487 39-766): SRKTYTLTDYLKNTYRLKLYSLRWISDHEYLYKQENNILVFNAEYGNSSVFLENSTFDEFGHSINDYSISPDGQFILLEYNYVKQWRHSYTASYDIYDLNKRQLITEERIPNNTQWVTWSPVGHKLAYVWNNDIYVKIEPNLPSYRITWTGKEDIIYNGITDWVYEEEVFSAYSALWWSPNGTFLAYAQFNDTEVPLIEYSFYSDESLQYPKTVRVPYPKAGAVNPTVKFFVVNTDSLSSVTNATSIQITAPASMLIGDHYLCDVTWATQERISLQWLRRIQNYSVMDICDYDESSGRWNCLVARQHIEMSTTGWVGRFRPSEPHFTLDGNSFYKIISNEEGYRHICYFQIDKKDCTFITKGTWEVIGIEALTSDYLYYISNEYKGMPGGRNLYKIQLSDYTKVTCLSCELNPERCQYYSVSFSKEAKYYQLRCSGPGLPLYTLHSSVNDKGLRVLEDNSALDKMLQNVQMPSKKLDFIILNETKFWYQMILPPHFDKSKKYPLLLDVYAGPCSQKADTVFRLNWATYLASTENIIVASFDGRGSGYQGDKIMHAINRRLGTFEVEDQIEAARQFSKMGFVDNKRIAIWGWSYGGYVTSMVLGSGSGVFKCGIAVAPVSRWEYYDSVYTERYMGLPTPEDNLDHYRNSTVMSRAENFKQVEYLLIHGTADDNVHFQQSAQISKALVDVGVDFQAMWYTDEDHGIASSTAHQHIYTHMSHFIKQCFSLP

As to `CC(C)(CC(=O)N1CCCC1)NCC(=O)N1C[C@@H](F)C[C@H]1C#N` [DBPR108, (2S,4S)-1-[2-(1,1-dimethyl-3-oxo-3-pyrrolidin-1-yl-propylamino)acetyl]-4-fluoro-pyrrolidine-2-carbonitrile], the “Dose proportionality of exposure (power model)” value in data set [1] (50 mg to 200 mg, single dose and multiple doses) was “increased dose proportionally”. Moreover, the “Steady state achieved on” value in data set [1] (dosing on days 1 and 3-9) was determined as 7 days. The AUC(0-inf) in data set [1] (50 mg, single dose 50 mg) amounted to 792 ng·h/mL; in data set [1] (100 mg, single dose 100 mg) it was 1530 ng·h/mL; in [1] (200 mg, single dose 200 mg), 3400 ng·h/mL. In addition, the exposure AUC(0-t) in data set [1] (50 mg, single dose 50 mg) is 780 ng·h/mL; in [1] (100 mg, single dose 100 mg), 1500 ng·h/mL; in data set [1] (200 mg, single dose 200 mg) it was 3280 ng·h/mL. Besides, the AUC in data set [1] (50 mg, single dose 50 mg) is 770 ng·h/mL; in data set [1] (100 mg, single dose 100 mg), 1450 ng·h/mL; in data set [1] (200 mg, single dose 200 mg), 3120 ng·h/mL. The Tmax in [1] (50 mg, single dose 50 mg) was 1.5 h; in [1] (100 mg, single dose 100 mg), 4.5 h; in [1] (200 mg, single dose 200 mg), 4.5 h; in data set [13] (median (range)), 4.48 (range 1–6) h. Besides, the Vd/F in data set [1] (setting [16]) was 806 L; in data set [1] (50 mg, single dose 50 mg), 479 L; in data set [1] (setting [17]), 896 L; in data set [1] (100 mg, single dose 100 mg), 1010 L; in data set [1] (setting [18]) it was 894 L; in data set [1] (200 mg, single dose 200 mg) it was 1070 L. Also, the half-life was 5 h in data set [1] (50 mg, t½, single dose 50 mg); 8 h in [1] (50 mg, t½,ss, multiple doses 50 mg once daily); 9.6 h in [1] (100 mg, t½, single dose 100 mg); 7.4 h in data set [1] (100 mg, t½,ss, multiple doses 100 mg once daily); 12.3 h in data set [1] (200 mg, t½, single dose 200 mg); 10.2 h in [1] (200 mg, t½,ss, multiple doses 200 mg once daily). Besides, the k el was 3.56e-05 s⁻¹ in [1] (setting [16]); 5e-05 s⁻¹ in [1] (50 mg, single dose 50 mg); 4.03e-05 s⁻¹ in data set [1] (setting [17]); 3.61e-05 s⁻¹ in [1] (100 mg, single dose 100 mg); 2.69e-05 s⁻¹ in [1] (setting [18]); 2.78e-05 s⁻¹ in data set [1] (200 mg, single dose 200 mg). For the same compound, the Cmax in [1] (50 mg) was 151 ng/mL; in data set [1] (100 mg) it was 239 ng/mL; in data set [1] (200 mg), 474 ng/mL; in data set [13] (mean (SD)) it was 218.8 (101.8) ng/mL. Further, the “%AUC_ex,ss” value in [1] (setting [19]) is reported as 4.48 (4.09) %; in data set [1] (setting [20]), 2.33 (3.04) %; in [1] (setting [21]) it was 3.17 (3.44) %. Further, the CLss/F is reported as 76.0 (23.3) L/h in data set [1] (setting [19]), 76.4 (22.3) L/h in data set [1] (setting [20]) and 64.6 (16.7) L/h in [1] (setting [21]). Further, the “Cmin,ss” value is on record as 3.2 (1.6) ng/mL in data set [1] (setting [19]), 5.6 (2.9) ng/mL in data set [1] (setting [20]) and 18.3 (16.8) ng/mL in [1] (setting [21]). In addition, the “Accumulation ratio (Rac)” value in data set [1] (multiple doses, range over the 50-, 100-, 200-mg groups) is 0.85 to 1.3 and 0.85–1.3. The “Steady state reached after” value in [1] (once-daily dosing, 50-200 mg) is “four”. The “%AUC_ex” value is reported as 1.5 (0.9) % in [1] (single dose 50 mg), 2.3 (1.4) % in data set [1] (single dose 100 mg) and 3.2 (3.2) % in [1] (single dose 200 mg). Moreover, the results for the CL/F in data set [1] (single dose 50 mg), in data set [1] (single dose 100 mg) and in data set [1] (single dose 200 mg) were 66.6 (16.5) L/h, 72.9 (26.2) L/h and 63.3 (17.0) L/h, respectively. The “maximum inhibitory efficacy of DPP-4” value in [2] (setting [22]) lay in the range of 62.1 to 89.4%. In data set [2] (setting [22]), the “time to Emax,DPP-4” value fell in the range of 3 to 4 h. Moreover, the entries for the “median time to Emax of DPP-4” value in data set [2] (single dose 50 mg), in data set [2] (single dose 100 mg) and in data set [2] (single dose 200 mg) were 2 h, 4 h and 6 h, respectively. In addition, the “Active GLP-1 levels after administration” value in [3] (after DBPR108 administration, 50-200 mg) is “increased”. Besides, the “Emax,GLP-1 (active GLP-1)” value in data set [3] (setting [19]) was 5.7 (2.2) pM; in data set [3] (setting [20]), 6.6 (2.3) pM; in data set [3] (setting [21]), 5.8 (3.2) pM; in data set [3] (single dose 50 mg), 4.5 (1.6) pM; in [3] (single dose 100 mg) it was 4.8 (1.4) pM; in data set [3] (single dose 200 mg), 5.5 (2.1) pM. The “median time to Emax,GLP-1” value in [3] (setting [22]) is 6 to 7 h; in data set [3] (single dose 50 mg) it was 8 h; in data set [3] (single dose 100 mg), 12 h; in data set [3] (single dose 200 mg), 12 h. The “Correlation between changes in plasma active GLP-1 and DBPR108 exposure” value in data set [3] (setting [23]) was “no linear correlation was noted”. Besides, the EC50 in [4] (EC50 (Emax model), after a single administration, DPP-4 inhibition versus plasma concentration) was 323 nM. In addition, the “Emax,DPP-4 (Emax model)” value in data set [4] (after multiple doses, DPP-4 inhibition versus plasma concentration) is reported as 106.19%. In addition, the Emax in [4] (read-out: Emax,DPP-4 (Emax model), after a single administration, DPP-4 inhibition versus plasma concentration) worked out at 120%; in [4] (read-out: Emax,DPP-4 (Emax model), after multiple doses, DPP-4 inhibition versus plasma concentration) it was 106%. The “Correlation between DPP-4 inhibition and DBPR108 exposure” value in data set [4] (setting [23]) is reported as “linear correlation was observed”. For the same compound, the Tolerability result in [5] (50-200 mg once daily, eight doses) is recorded as “well tolerated”. The Cardiovascular adverse events result in [5] (all 30 patients) was “no cardiovascular adverse events were observed”. Moreover, the “Severe TEAEs, serious TEAEs, TEAEs leading to treatment interruption or discontinuation” value in [5] (all 30 patients) was “No severe TEAEs, serious TEAEs, or TEAEs leading to treatment interruption or discontinuation occurred”. For the same compound, the “TEAE white blood cell count increase, n [%]” value in [5] (all 30 patients) was 1 [3.3%]. Moreover, in data set [5] (all 30 patients, 50-200 mg), the “Patients with treatment-emergent adverse events (TEAEs)” value worked out at 20%. Also, the IC50 was 15 nM in data set [6]; more than 50 nM in data set [7]; more than 50 nM in data set [8]; more than 50 nM in [9]; more than 50 nM in data set [10]; 4.1 to 20.4 nM in [11]. For the same compound, in data set [12], the Glucose tolerability result is “improved glucose tolerability”. The t½ in data set [13] (mean (SD)) is reported as 8.2 (8.6) h.
Consider `Cn1c(=O)cc(N2CCC[C@@H](N)C2)n(Cc2ccccc2C#N)c1=O` [alogliptin], for which, in data set [14], the Risk of pancreatitis result was “increased risks of pancreatitis were observed”.
Take `CS(=O)(=O)n1cc2c(n1)CN([C@H]1CO[C@H](c3cc(F)ccc3F)[C@@H](N)C1)C2` [omarigliptin]: in [15], the “Emax,DPP-4” value is given as 86.0%.
`N[C@@H](CC(=O)N1CCn2c(nnc2C(F)(F)F)C1)Cc1cc(F)c(F)cc1F` [sitagliptin]: in [14], the Risk of pancreatitis result is reported as “increased risks of pancreatitis were observed”.

These data come from paper PMC12064631 (Clinical Pharmacokinetics, 2025).
